Converted amounts (≈) assume the structure as drawn.
Columns and labels:
Pseudomonas aeruginosa = assay: Antibacterial activity against Pseudomonas aeruginosa by disc diffusion method; type: functional
Aspergillus flavus = assay: Antifungal activity against Aspergillus flavus by serial plate dilution method; type: functional
Trichophyton benhamiae = assay: Antifungal activity against Trichophyton mentagrophytes by serial plate dilution method; type: functional, Arthroderma benhamiae
Mus musculus [1] = assay: Analgesic activity against acetic acid-induced writhing in Swiss Albino mouse assessed as protection at 50 mg/kg, po; type: functional
Outline: (§1)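 Mice were dosed with the test agent or diclofenac sodium (2.5 mg/kg). One hour later, writhing was induced by ip injection of 0.6% acetic acid in distilled water at 10 ml/kg. Writhes were counted for 15 min right after the acetic acid injection, and percentage protection was calculated.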

Mus musculus [2] = assay: Analgesic activity against acetic acid-induced writhing in Swiss Albino mouse assessed as protection at 2.5 mg/kg, po; type: functional; outline: as §1
SF-268 = assay: Antiproliferative activity against SF268 cells assessed as growth at 100 uM after 48 hrs; type: functional; conditions: Homo sapiens, SF-268, 48 h; read-out: Activity
Outline: (§2)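 This was the NCI primary three-cell-line, one-dose screen (lung NCI-H, breast MCF-7, CNS SF-268). Cells were inoculated on preincubated microtiter plates, and the agent was added at a single concentration. Cultures were incubated for 48 h. The endpoint was determined with sulphorhodamine B protein staining, with negative growth values indicating cell kill.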

Klebsiella pneumoniae = assay: Antibacterial activity against Klebsiella pneumoniae by disc diffusion method; type: functional
Talaromyces marneffei = assay: Antifungal activity against Penicillium marneffei by serial plate dilution method; type: functional
Aspergillus fumigatus = assay: Antifungal activity against Aspergillus fumigatus by serial plate dilution method; type: functional
[3] = Antiproliferative activity against NCI-H cells assessed as growth at 100 uM after 48 hrs; type: functional; conditions: Homo sapiens, read-out: Activity; outline: as §2
MCF7 = assay: Antiproliferative activity against MCF7 cells assessed as growth at 100 uM after 48 hrs; type: functional; conditions: Homo sapiens, MCF7, 48 h; read-out: Activity; outline: as §2
Escherichia coli = assay: Antibacterial activity against Escherichia coli by disc diffusion method; type: functional
Staphylococcus aureus = assay: Antibacterial activity against Staphylococcus aureus by disc diffusion method; type: functional
MOLT-4 = assay: Antiproliferative activity against MOLT4 cells after 48 hrs; type: functional; conditions: Homo sapiens, MOLT-4, 48 h
Outline: (§3)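 This was the NCI 60-cell-line panel (lung, colon, melanoma, renal, ovarian, CNS, leukemia), with compounds tested over a five-dose range.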

RPMI-8226 = assay: Antiproliferative activity against RPMI8226 cells after 48 hrs; type: functional; conditions: Homo sapiens, RPMI-8226, 48 h; outline: as §3
SR = assay: Antiproliferative activity against SR cells after 48 hrs; type: functional; conditions: Homo sapiens; outline: as §3
[4] = read-out: LC50 (the source's name)

Row | Structure (SMILES) | MIC (Pseudomonas aeruginosa) [mg/L] | MIC (Aspergillus flavus) [mg/L] | MIC (Trichophyton benhamiae) [mg/L] | MIC (Klebsiella pneumoniae) [mg/L] | MIC (Talaromyces marneffei) [mg/L] | MIC (Aspergillus fumigatus) [mg/L] | MIC (Staphylococcus aureus) [mg/L] | Activity (Mus musculus [1]) [%] | growth at 100 µM (SF-268) [%] | growth at 100 µM [3] [%] | growth at 100 µM (MCF7) [%] | also measured
1 | COc1ccc(Br)c(C(=O)NNc2nc(-c3ccccc3)cs2)c1 | – | – | – | – | – | – | – | 12.5 | – | – | – | –
2 | O=C([O-])Cc1ccccc1Nc1c(Cl)cccc1Cl.[Na+] [DICLOFENAC SODIUM] | – | – | – | – | – | – | – | – | – | – | – | Activity (Mus musculus [2]): 62.5%
3 | COc1ccc(Br)c(C(=O)NNc2nc(-c3cc4ccccc4oc3=O)cs2)c1 | – | – | – | – | 12.5 (≈ 26.5 µM) | – | 50 (≈ 106 µM) | 37.5 | – | – | – | MIC (Escherichia coli): 50 mg/L (≈ 106 µM)
4 | COc1ccc(-c2csc(NNC(=O)c3cc(OC)ccc3Br)n2)cc1 | 50 (≈ 115 µM) | – | – | – | – | 50 (≈ 115 µM) | – | 25 | – | – | – | –
5 | COc1ccc(Br)c(C(=O)NNc2nc(-c3ccc(O)c(C(N)=O)c3)cs2)c1 | – | 60 (≈ 130 µM) | 12.5 (≈ 27 µM) | 12.5 (≈ 27 µM) | 12.5 (≈ 27 µM) | 12.5 (≈ 27 µM) | 12.5 (≈ 27 µM) | 56.25 | 55 | 17 | 19 | GI50 (MOLT-4): 22.6 µM; TGI (MOLT-4): 57 µM; CC50 (MOLT-4; [4]): ≥ 100 µM; GI50 (RPMI-8226): 27.9 µM; TGI (RPMI-8226): 92.5 µM; CC50 (RPMI-8226; [4]): ≥ 100 µM; GI50 (SR): 29.8 µM; TGI (SR): ≥ 100 µM; CC50 (SR; [4]): ≥ 100 µM
6 | CCC(C)n1ncn(-c2ccc(N3CCN(c4ccc(OC[C@H]5CO[C@](Cn6cncn6)(c6ccc(Cl)cc6Cl)O5)cc4)CC3)cc2)c1=O (stereo not given in full) [ITRACONAZOLE] | – | < 16 | < 16 | – | < 16 | < 16 | – | – | – | – | – | –

More lines, main results first:

Row | MIC (Pseudomonas aeruginosa) [mg/L] | MIC (Aspergillus flavus) [mg/L] | MIC (Trichophyton benhamiae) [mg/L] | MIC (Klebsiella pneumoniae) [mg/L] | MIC (Talaromyces marneffei) [mg/L] | MIC (Aspergillus fumigatus) [mg/L] | MIC (Staphylococcus aureus) [mg/L] | Structure (SMILES) | Activity (Mus musculus [1]) [%] | growth at 100 µM (SF-268) [%] | growth at 100 µM [3] [%] | growth at 100 µM (MCF7) [%] | also measured
7 | 50 (≈ 114 µM) | 50 (≈ 114 µM) | 50 (≈ 114 µM) | – | – | – | – | COc1ccc(Br)c(C(=O)NNc2nc(-c3ccc(Cl)cc3)cs2)c1 | 43.75 | – | – | – | –
8 | – | 50 (≈ 114 µM) | 12.5 (≈ 28.4 µM) | 50 (≈ 114 µM) | 12.5 (≈ 28.4 µM) | 12.5 (≈ 28.4 µM) | – | COc1ccc(Br)c(C(=O)NNc2nc(-c3ccnc(Cl)c3)cs2)c1 | 37.5 | 111 | 95 | 87 | –
9 | – | – | 12.5 (≈ 22.7 µM) | – | 12.5 (≈ 22.7 µM) | 10 (≈ 18.1 µM) | 50 (≈ 90.7 µM) | COc1ccc(Br)c(C(=O)NNc2nc(-c3cc4cc(Br)ccc4oc3=O)cs2)c1 | 50 | – | – | – | –
10 | 6.25 (≈ 14.3 µM) | 12.5 (≈ 28.7 µM) | – | 12.5 (≈ 28.7 µM) | – | 50 (≈ 115 µM) | 50 (≈ 115 µM) | COc1ccc(Br)c(C(=O)NNc2nc(-c3ccc(O)c(O)c3)cs2)c1 | 12.5 | 111 | 101 | 86 | MIC (Escherichia coli): 50 mg/L (≈ 115 µM)

Source: ChEMBL document CHEMBL1143777, “Synthesis of some bioactive 2-bromo-5-methoxy-N'-[4-(aryl)-1,3-thiazol-2-yl]benzohydrazide derivatives” (2007)
